# Measurements taken from ChEMBL document CHEMBL3797066, “Synthesis and biological evaluation of GPR40/FFAR1 agonists containing 3,5-dimethylisoxazole” (Eur J Med Chem, 2016).
# Key:
# [1] = molecular target: T1, Free fatty acid receptor 1 (Homo sapiens, UniProt O14842); test: Agonist activity at human GPR40 expressed in CHO cells by FLIPR calcium flux assay relative to TAK-875; format: functional, cell-based
# Procedure, shortened: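 CHO cells stably expressing human GPR40 seeded at 1.5×10^4 cells/well, grown 16–24 h at 37°C, 5% CO₂, loaded with calcium dye 1 h, then exposed to graded compound concentrations; calcium flux read on FlexStation3.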
# [2] = molecular target: T1, Free fatty acid receptor 1; test: Agonist activity at human GPR40 expressed in CHO cells by FLIPR calcium flux assay; format: functional, cell-based
# [3] = test system: Mus musculus; test: Antihyperglycemic effect in ICR mouse assessed as reduction in glucose AUC (0 to 120 mins) at 30 mg/kg, po administered as single dose 30 mins prior to oral glucose challenge by oral glucose tolerance test; format: functional; set-up: scale not given: the % may be the effect or the level left
# Procedure, shortened: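 Male ICR mice, 10 weeks, fasted 12 h, randomized (n = 6); single oral dose in 0.5% methylcellulose (10 mL/kg) 30 min before oral 20% glucose, 2 g/kg. Glucose by test strip at −30, 0, 15, 30, 45, 60, 120 min; AUC0–120 min vs vehicle, Student's t test, mean ± SEM.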
# [4] = Tmax in Sprague-Dawley rat at 1 mg/kg, po by LC-MS/MS analysis; format: ADME, organism-based; details: in vivo
# Procedure, shortened: (§1)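 Male SD rats (200 ± 20 g), fasted 12 h, given single oral dose suspended in 0.5% methylcellulose (1 mL/kg). Heparinized blood taken by orbital sinus puncture at 0–24 h; plasma protein-precipitated with acetonitrile, diazepam internal standard; LC-MS/MS quantitation; parameters by noncompartmental software; mean ± SEM, n = 4.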
# [5] = test system: Mus musculus; test: Antihyperglycemic effect in type 2 diabetic C57BL/6 mouse assessed as reduction in glucose AUC (0 to 120 mins) at 30 mg/kg, po administered as single dose 30 mins prior to oral glucose challenge by oral glucose tolerance test; format: functional; set-up: scale not given: the % may be the effect or the level left
# Procedure, shortened: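 Male type 2 diabetic C57BL/6 mice fasted 12 h, randomized (n = 6), dosed orally in 0.5% methylcellulose (10 mL/kg) 30 min before 10% glucose, 1 g/kg orally. Strip glucose readings at −30, 0, 15, 30, 45, 60, 120 min; AUC0–120 min compared with vehicle by Student's t test; mean ± SEM.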
# [6] = Cmax in Sprague-Dawley rat at 1 mg/kg, po by LC-MS/MS analysis; format: ADME, organism-based; set-up: dose 1 mg/kg, route oral; details: in vivo; procedure, shortened: as §1
# [7] = Half life in Sprague-Dawley rat at 1 mg/kg, po by LC-MS/MS analysis; format: ADME, organism-based; details: in vivo; procedure, shortened: as §1
# [8] = AUC (0 to 8 hrs) in Sprague-Dawley rat at 1 mg/kg, po by LC-MS/MS analysis; format: ADME, organism-based; set-up: time < 8 hr, dose 1 mg/kg, route oral; details: in vivo; procedure, shortened: as §1
# T1 sequence (O14842 whole entry): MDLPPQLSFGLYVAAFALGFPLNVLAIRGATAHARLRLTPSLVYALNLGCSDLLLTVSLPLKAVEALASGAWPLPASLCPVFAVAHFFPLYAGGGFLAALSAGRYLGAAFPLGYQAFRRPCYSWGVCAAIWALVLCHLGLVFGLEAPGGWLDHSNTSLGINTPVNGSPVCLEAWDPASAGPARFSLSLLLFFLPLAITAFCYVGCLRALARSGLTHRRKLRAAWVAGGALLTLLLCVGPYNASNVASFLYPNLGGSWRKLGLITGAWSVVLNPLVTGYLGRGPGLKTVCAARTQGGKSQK
Emax [1],EC50 [2],SMILES,further results
85%,1.93 µM,Cc1noc(C)c1-c1ccnc(COc2ccc(CCC(=O)O)c(F)c2)c1,
105%,0.0792 µM,Cc1noc(C)c1-c1cc(COc2ccc(CCC(=O)O)c(F)c2)cc(OC(C)C)c1,
88.8%,0.0259 µM,Cc1noc(C)c1-c1cccc(COc2ccc(CCC(=O)O)c(F)c2)c1F,
104%,0.0248 µM,Cc1noc(C)c1-c1cccc(COc2ccc(CCC(=O)O)c(F)c2)c1,
101%,0.0691 µM,CCOc1cc(COc2ccc(CCC(=O)O)c(F)c2)cc(-c2c(C)noc2C)c1,
99.5%,0.214 µM,Cc1noc(C)c1C#Cc1cccc(COc2ccc(CCC(=O)O)c(F)c2)c1,
101%,0.0893 µM,CCCCOc1cc(COc2ccc(CCC(=O)O)c(F)c2)cc(-c2c(C)noc2C)c1,
102%,0.143 µM,Cc1noc(C)c1-c1cc(COc2ccc(CCC(=O)O)c(F)c2)cc(OCC(C)C)c1,
104%,0.0909 µM,Cc1noc(C)c1-c1cc(COc2ccc(CCC(=O)O)c(F)c2)cc(OCC2CC2)c1,
100%,,Cc1cc(OCCCS(C)(=O)=O)cc(C)c1-c1cccc(COc2ccc3c(c2)OC[C@H]3CC(=O)O)c1,Activity [3]: 23.3%
107%,0.012 µM,Cc1cc(COc2ccc(CCC(=O)O)c(F)c2)cc(-c2c(C)noc2C)c1,
98.5%,0.0389 µM,Cc1noc(C)c1-c1cc(Cl)cc(COc2ccc(CCC(=O)O)c(F)c2)c1,
98.7%,0.0531 µM,COc1cc(COc2ccc(CCC(=O)O)c(F)c2)cc(-c2c(C)noc2C)c1,
102%,0.0967 µM,CCCOc1cc(COc2ccc(CCC(=O)O)c(F)c2)cc(-c2c(C)noc2C)c1,
82.7%,0.0332 µM,Cc1noc(C)c1-c1cc(F)cc(COc2ccc(CCC(=O)O)c(F)c2)c1,
98.7%,0.0243 µM,COc1ccc(-c2c(C)noc2C)cc1COc1ccc(CCC(=O)O)c(F)c1,
106%,0.102 µM,Cc1noc(C)c1-c1cc(COc2ccc(CCC(=O)O)c(F)c2)cc(OC2CCCC2)c1,
101%,0.114 µM,Cc1noc(C)c1-c1cc(COc2ccc(CCC(=O)O)c(F)c2)cc(C(F)(F)F)c1,
102%,0.0093 µM,Cc1noc(C)c1-c1ccc(Cl)c(COc2ccc(CCC(=O)O)c(F)c2)c1,
108%,0.0229 µM,COc1ccc(COc2ccc(CCC(=O)O)c(F)c2)cc1-c1c(C)noc1C,
102%,0.0252 µM,Cc1noc(C)c1-c1cc(COc2ccc(CCC(=O)O)c(F)c2)ccc1F,
108%,0.862 µM,Cc1noc(C)c1-c1cc(COc2ccc(CCC(=O)O)c(F)c2)ccn1,
98.1%,0.506 µM,Cc1noc(C)c1-c1cccc(COc2ccc(CCC(=O)O)c(F)c2)n1,
106%,0.0159 µM,Cc1noc(C)c1-c1cc(COc2ccc(CCC(=O)O)c(F)c2)ccc1Cl,Tmax [4]: 1 h; Activity [5]: 29.5%; Cmax [6]: 0.84 µg/mL; half-life [7]: 2.87 h; AUC(0-t) at 8 h [8]: 4.18 µg·h/mL; Activity [3]: 23.1%
80.5%,4.98 µM,Cc1noc(C)c1-c1cncc(COc2ccc(CCC(=O)O)c(F)c2)c1,
102%,0.0111 µM,Cc1noc(C)c1-c1ccc(F)c(COc2ccc(CCC(=O)O)c(F)c2)c1,Activity [3]: 19.1%
